Assay results reported in ChEMBL document CHEMBL4011628, “Pharmacophore Identification and Scaffold Exploration to Discover Novel, Potent, and Chemically Stable Inhibitors of Acid Ceramidase in Melanoma Cells” (J Med Chem, 2017).
Active and inactive are the calls of the source. No cut-off for these calls is given here.

Experiments:
[1] = target: Acid ceramidase (Homo sapiens, UniProt Q13510); test: Inhibition of human C-terminal His-tagged acid ceramidase variant 1 expressed in HEK293 cells using fluorogenic substrate Rbm-14-12 preincubated for 30 mins followed by substrate addition measured after 1 hr by fluorogenic assay; format: cell-based
[2] = Half life in PBS buffer at pH 7.4 at 10 uM by UPLC/MS analysis; format: physicochemical
Procedure, shortened: (§1)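 Compound taken from 10 mM DMSO stock to 10 μM in PBS pH 7.4 (prewarmed) or acetate pH 4.5, held at 37 °C with shaking. Samples taken over time and diluted in ACN. Analysed by UPLC BEH C18 (30–100% ACN over 4 min) with qTOF HRMS in positive ion mode. Half-life from one-phase decay fit of peak area versus time.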

[3] = Half life in acetate buffer at pH 4.5 at 10 uM by UPLC/MS analysis; format: physicochemical; procedure, shortened: as §1
[4] = Half life in mouse plasma at 2 uM up to 120 mins by UPLC/MS analysis; format: ADME, cell-free
Procedure, shortened: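 Mouse plasma with 5% DMSO, prewarmed 15 min at 37 °C; compound final 2.0 μM. Aliquots at 0, 5, 15, 30, 60 and 120 min quenched in cold ACN containing 200 nM warfarin internal standard. Spun 3500g, 15 min, 4 °C; supernatant run on UPLC/MS TQD. Half-life from one-phase decay fit of peak area versus time.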

[5] = target: T1, Acid ceramidase (Homo sapiens, UniProt Q13510); test: Inhibition of acid ceramidase in human A375 cells using fluorogenic substrate Rbm-14-12 preincubated for 2 hrs followed by substrate addition measured after 3 hrs by fluorogenic assay; format: cell-based
T1 sequence (Q13510 whole entry): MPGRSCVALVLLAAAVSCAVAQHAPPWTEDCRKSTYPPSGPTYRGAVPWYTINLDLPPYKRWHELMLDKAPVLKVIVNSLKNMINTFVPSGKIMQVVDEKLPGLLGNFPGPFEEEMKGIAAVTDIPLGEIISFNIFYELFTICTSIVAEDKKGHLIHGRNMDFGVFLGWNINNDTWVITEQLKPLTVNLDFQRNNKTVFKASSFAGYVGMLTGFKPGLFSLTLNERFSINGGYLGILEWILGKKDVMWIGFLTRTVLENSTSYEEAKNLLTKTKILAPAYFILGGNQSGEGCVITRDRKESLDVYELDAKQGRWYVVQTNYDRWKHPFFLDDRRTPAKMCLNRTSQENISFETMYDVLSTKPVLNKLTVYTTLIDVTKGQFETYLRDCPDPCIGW
Procedure, shortened: (§2)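 A375 (5 × 10^4) or G-361 (2.5 × 10^4) cells grown in DMEM with 10% FBS and 2 mM glutamine. Compounds or DMSO added 24 h after seeding, 2 h at 37 °C. Rbm-14-12 then added to 20 μM final for 3 h. Stopped with methanol/NaIO4; fluorescence read at ex 355/em 460. Run in triplicate; IC50 from four-parameter fit, mean ± SD of two independent experiments.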

[6] = target: T1, Acid ceramidase; test: Inhibition of acid ceramidase in human G361 cells using fluorogenic substrate Rbm-14-12 preincubated for 2 hrs followed by substrate addition measured after 3 hrs by fluorogenic assay; format: cell-based; procedure, shortened: as §2
[7] = tested on: A-375; test: Cytotoxicity against human A375 cells assessed as […] in cell viability after 72 hrs by MTT assay; format: cell-based; details: a-375, 72 h
[8] = tested on: G-361; test: Cytotoxicity against human G361 cells assessed as […] in cell viability after 72 hrs by MTT assay; format: cell-based; details: g-361, 72 h
[9] = target: T2, Acid ceramidase (Homo sapiens) (UniProt Q13510); test: Covalent binding affinity to recombinant human acid ceramidase assessed as N-terminal CTSIVAEDK peptide adduct formation at 10:1 molar ratio of compound to protein after 1 hr by trypsin digestion-based UPLC-MS analysis
T2 sequence (whole entry): T1 sequence (Q13510 whole entry)
Procedure, shortened: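 Purified recombinant human AC (10 μg) preincubated 1 h at 37 °C in 20 mM acetate pH 4.5 with 3 mM DTT. Compound then added at 10:1 molar ratio to protein, 1 h at 37 °C; DMSO control. Stopped with cold acetone, pellet dried, redissolved in 50 mM (NH4)2CO3 pH 8. Trypsin 1:50 w/w overnight at 37 °C; peptides read by LC-MS.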

Structure (SMILES) | IC50 [1] [nM] | half-life at 10 µM [2] [min] | half-life at 10 µM [3] [min] | half-life at 2 µM [4] [min] | IC50 [5] [nM] | IC50 [6] [nM] | Activity [7] | Activity [8] | Activity [9]
CCCCCCNC(=O)Nc1nc2ccccc2[nH]1 | > 10000 | – | – | – | – | – | – | – | –
Cc1ccccc1CNC(=O)n1c(N)nc2ccccc21 | 68.4 | 10 | 27 | < 5 | – | – | – | – | –
Nc1nc2ccccc2n1C(=O)NCc1ccccc1 | 29.3 | 13 | 42 | 13 | – | – | – | – | –
O=C(NCCCCc1ccccc1)n1nnc2ncccc21 | 1.3 | 2 | > 120 | < 5 | – | – | – | – | –
Cc1ccccc1CNC(=O)n1cnc2ccccc21 | 55.9 | 58 | 82 | 44 | – | – | – | – | –
CCCCCCNC(=O)n1nnc2ccccc21 | 4.1 | 17 | > 120 | 13 | – | – | – | – | –
CCCCCCNC(=O)Nc1nc2ccccc2o1 | > 10000 | – | – | – | – | – | – | – | –
CCCCCCNC(=O)n1ncc2ccccc21 | 9.9 | 81 | > 120 | > 120 | – | – | – | – | –
COc1nc2ccccc2n1C(=O)NCCCCc1ccccc1 | 13.9 | > 120 | > 120 | > 120 | 967 | 2780 | Non-Toxic | Non-Toxic | Active
O=C(NCc1ccccc1)n1cnc2ccccc21 | 22.5 | > 120 | 94 | 108 | 1060 | 2800 | Non-Toxic | Non-Toxic | –
CCCCCCNC(=O)n1cc(F)c(=O)[nH]c1=O [CARMOFUR] | 20.7 | – | – | – | 191 | 758 | – | – | –
CCCCCCNC(=O)N1C(=O)c2ccccc2C1=O | 7 | 9 | > 120 | 29 | – | – | – | – | –
CCCCCCNC(=O)n1nnc2ncccc21 | 2.2 | 2 | > 120 | < 5 | – | – | – | – | –
O=C(NCCCCc1ccccc1)n1c(=O)[nH]c2ccccc21 | > 10000 | > 120 | > 120 | > 120 | – | – | – | – | –
Cc1cccc(CNC(=O)n2c(N)nc3ccccc32)c1 | 8.5 | 11 | 27 | < 5 | – | – | – | – | –
CCCCCCNC(=O)n1cnc2ccccc21 | 6.6 | 59 | > 120 | > 120 | – | – | – | – | –

Structure (SMILES) | IC50 [1] [nM] | half-life at 10 µM [2] [min] | half-life at 10 µM [3] [min] | half-life at 2 µM [4] [min] | IC50 [5] [nM] | IC50 [6] [nM] | Activity [7] | Activity [8] | Activity [9]
O=C(NCCCCc1ccccc1)n1cnc2ccccc21 | 2.5 | 50 | > 120 | > 120 | 75.6 | 230 | Non-Toxic | Non-Toxic | Active
O=C(NCCCCc1ccccc1)n1nnc2ccccc21 | 2.1 | – | > 120 | – | – | – | – | – | –
O=C(NCCCCc1ccccc1)N1C(=O)c2ccccc2C1=O | 2.4 | 6 | > 120 | 23 | – | – | – | – | –
CCCCCCNC(=O)n1c(N)nc2ccccc21 | 2.4 | – | – | – | – | – | – | – | –
Cc1nc2ccccc2n1C(=O)NCCCCc1ccccc1 | 1 | 7 | 8 | 11 | – | – | – | – | –
CCCCCCNC(=O)Nc1nc2ccccc2s1 | > 10000 | – | – | – | – | – | – | – | –
Cc1ccc(CNC(=O)n2c(N)nc3ccccc32)cc1 | 7 | 23 | 34 | < 5 | – | – | – | – | –
O=C(NCCCCc1ccccc1)Nc1nc2ccccc2s1 | > 10000 | – | – | – | – | – | – | – | –
Cc1ccc(CNC(=O)n2cnc3ccccc32)cc1 | 14.8 | > 120 | > 120 | 94 | 505 | 928 | Non-Toxic | Non-Toxic | –
O=C(NCCCCc1ccccc1)Nc1nc2ccccc2[nH]1 | > 10000 | – | – | – | – | – | – | – | –
O=C(NCCCCc1ccccc1)n1ncc2ccccc21 | 4.7 | 134 | > 120 | > 120 | – | – | – | – | –
O=C(NCCCCc1ccccc1)n1c(=O)n(C(=O)NCCCCc2ccccc2)c2ccccc21 | 21 | > 120 | > 120 | > 120 | – | – | – | – | –
Cc1cccc(CNC(=O)n2cnc3ccccc32)c1 | 8.3 | 56 | > 120 | 71 | – | – | – | – | –
Nc1nc2ccccc2n1C(=O)NCCCCc1ccccc1 | 0.9 | 14 | 43 | 9 | – | – | – | – | –
O=C(NCCCCc1ccccc1)Nc1nc2ccccc2o1 | > 10000 | – | – | – | – | – | – | – | –
